The source of these data is ChEMBL document CHEMBL4130408, “Photoactivation provides a mechanistic explanation for pan-assay interference behaviour of 2-aminopyrroles in lipoxygenase inhibition” (Eur J Med Chem, 2017).

This experiment addresses T1, Polyunsaturated fatty acid lipoxygenase ALOX15 (Homo sapiens) (UniProt P16050).
T1 sequence (whole entry): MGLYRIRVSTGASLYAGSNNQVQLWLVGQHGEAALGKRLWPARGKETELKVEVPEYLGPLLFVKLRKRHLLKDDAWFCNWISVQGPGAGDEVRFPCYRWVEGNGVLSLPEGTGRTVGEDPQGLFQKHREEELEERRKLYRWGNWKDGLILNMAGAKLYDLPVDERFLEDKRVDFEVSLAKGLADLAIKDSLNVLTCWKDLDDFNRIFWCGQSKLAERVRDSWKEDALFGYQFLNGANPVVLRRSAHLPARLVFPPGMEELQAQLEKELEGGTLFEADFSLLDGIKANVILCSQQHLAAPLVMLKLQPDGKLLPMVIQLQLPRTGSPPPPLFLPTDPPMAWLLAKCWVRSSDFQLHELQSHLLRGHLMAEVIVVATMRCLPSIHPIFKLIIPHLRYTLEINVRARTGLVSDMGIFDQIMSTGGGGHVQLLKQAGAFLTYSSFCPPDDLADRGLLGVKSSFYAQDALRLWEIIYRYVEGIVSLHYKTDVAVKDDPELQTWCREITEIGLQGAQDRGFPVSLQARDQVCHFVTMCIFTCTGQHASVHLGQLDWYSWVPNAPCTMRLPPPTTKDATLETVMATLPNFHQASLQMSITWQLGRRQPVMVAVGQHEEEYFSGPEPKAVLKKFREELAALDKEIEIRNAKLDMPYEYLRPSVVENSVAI
Briefly: Inhibition of recombinant human 15-LOX-1 expressed in Escherichia coli BL21(DE3) assessed as residual activity at 50 uM using linoleic acid as substrate preincubated for 10 mins followed by substrate addition. A digest of the protocol:
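h-15-LOX-1 (1:100 enzyme stock, 1:400 final) preincubated 10 min at room temperature with inhibitor in 25 mM HEPES pH 7.4, then linoleic acid added to 25 µM final (inhibitor 50 µM final). 13(S)-HpODE formation read as A234 over time, rate taken from linear part within first 16 min; no-inhibitor = 100%, no-enzyme = 0%. Triplicate.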
Regarding `Nc1[nH]c(C(=O)c2ccccc2)c(-c2ccccc2Cl)c1C(=O)NCCc1c[nH]c2ccccc12`, the Activity was 98.2%.

Regarding `Nc1[nH]c(C(=O)c2ccc(Cl)cc2)c(-c2ccc(Br)cc2)c1C(=O)c1c[nH]c2ccc(F)cc12`, the Activity came to 96.2%.

Take `Nc1[nH]c(C(=O)c2ccccc2)c(-c2cccc3ccccc23)c1C(=O)NCc1ccc(Cl)cc1Cl`: the Activity came to 115%.

Turning to `Nc1[nH]c(C(=O)c2ccccc2)c(-c2ccc(F)cc2)c1C(=O)Cc1ccccc1`, the Activity was found to be 75.1%.

As for `COc1ccc(-c2c(C(=O)c3ccccc3)[nH]c(N)c2C(=O)NCc2ccccc2)cc1OC`, the Activity turned out to be 90.7%.

For `COc1ccc(-c2c(C(=O)c3ccccc3)[nH]c(N)c2C(=O)c2c[nH]c3ccccc23)cc1OC`, the Activity was 82.5%.

`Nc1[nH]c(C(=O)c2ccccc2)c(-c2ccccc2Br)c1C(=O)NC1CCCCC1`: the Activity was determined as 86.7%.

`COc1cc(-c2c(C(=O)c3ccccc3)[nH]c(N)c2C(N)=O)ccc1O`: the Activity came to 98.8%.

With `N#Cc1c(N)[nH]c(C(=O)c2ccccc2)c1-c1ccc(Cl)cc1`, the Activity was 92.2%.

As to `Nc1[nH]c(C(=O)c2ccccc2)c(-c2ccccc2C(F)(F)F)c1C(=O)c1c[nH]c2ccccc12`, the Activity was determined as 94.1%.

For the compound `NC(=O)c1c(N)[nH]c(C(=O)c2ccccc2)c1-c1ccccc1Br`, the Activity was 87.4%.

As for `Nc1[nH]c(C(=O)c2ccccc2)c(-c2ccc(Cl)cc2)c1C(=O)NCCC1=CCCCC1`, the Activity is 94.9%.

For the compound `NC(=O)c1c(N)[nH]c(C(=O)c2ccccc2)c1-c1ccccc1`, the Activity was found to be 116%.

Regarding `Nc1[nH]c(C(=O)c2ccccc2)c(-c2c(F)cccc2Cl)c1C(=O)NCCc1c[nH]c2ccccc12`, the Activity came out at 92.7%.

With `COc1ccc(-c2c(C(=O)c3ccccc3)[nH]c(N)c2C(N)=O)cc1OC`, the Activity was found to be 117%.

`Nc1[nH]c(C(=O)c2ccccc2)c(-c2cccc3ccccc23)c1C(=O)NC1CCCCC1`: the Activity came out at 65.6%.

Take `COc1ccc(C(=O)c2[nH]c(N)c(C(=O)NCCc3ccc(Cl)cc3Cl)c2-c2ccccc2Br)cc1`: the Activity turned out to be 86.4%.

Turning to `Nc1[nH]c(C(=O)c2ccccc2)c(-c2ccccn2)c1C(=O)c1c[nH]c2cc(F)ccc12`, the Activity was 98.5%.

Regarding `Nc1[nH]c(C(=O)c2ccccc2)c(-c2ccccc2Br)c1C(=O)NCCc1c[nH]c2ccccc12`, the Activity was determined as 61.9%.

As for `Nc1[nH]c(C(=O)c2ccc(Br)cc2)c(-c2ccc(Br)cc2)c1C(=O)N1CCOCC1`, the Activity came out at 87%.

Take `CC(NC(=O)c1c(N)[nH]c(C(=O)c2ccc(Cl)cc2)c1-c1ccc(Br)cc1)c1cccc2ccccc12` (configuration not stated): the Activity stood at 122%.

In the case of `NC(=O)c1c(N)[nH]c(C(=O)c2ccccc2)c1-c1cccc2ccccc12`, the Activity amounted to 69.2%.

Regarding `Nc1[nH]c(C(=O)c2ccc(Br)cc2)c(-c2ccc(Br)cc2)c1C(=O)N1CCCCC1`, the Activity is 63.3%.

In the case of `CC(C)(C)C(=O)c1c(N)[nH]c(C(=O)c2ccccc2)c1-c1ccc(Cl)cc1Cl`, the Activity worked out at 79.9%.

Consider `COc1ccc(C(=O)c2[nH]c(N)c(C(N)=O)c2-c2ccc(OC)c(OC)c2)cc1`, for which the Activity is 58%.

Turning to `Nc1[nH]c(C(=O)c2ccccc2)c(-c2cccnc2)c1C(=O)c1ccccc1`, the Activity is 84.9%.

For `Nc1[nH]c(C(=O)c2ccc(Br)cc2)c(-c2cccc3ccccc23)c1C(=O)NCCc1c[nH]c2ccccc12`, the Activity turned out to be 46.7%.

As for `COc1ccc2cccc(-c3c(C(=O)c4ccc(Br)cc4)[nH]c(N)c3C(=O)NCc3ccc(-c4ccccc4)cc3)c2c1`, the Activity was 115%.

Take `CC(NC(=O)c1c(N)[nH]c(C(=O)c2ccccc2)c1-c1ccccc1Br)c1cccc2ccccc12` (configuration not stated): the Activity came to 71.3%.

For the compound `Cc1ccc([C@@H](C)NC(=O)c2c(N)[nH]c(C(=O)c3ccccc3)c2-c2ccccc2C(F)(F)F)cc1`, the Activity came to 96.4%.

With `COc1ccc(C(=O)c2[nH]c(N)c(C(=O)c3ccccc3)c2-c2ccc(OC)c(OC)c2)cc1`, the Activity stood at 95.7%.

For the compound `Nc1[nH]c(C(=O)c2ccccc2)c(-c2cccc3ccccc23)c1C(=O)c1ccc(Br)cc1`, the Activity came out at 107%.
